# Assay outcomes as filed in PubChem.
# Compounds with a hit are over-represented: about 1.3% of the library has one in this group of screens.
# NRP1-CendR mod – alters CendR peptide binding to human NRP-1. O14786. 360,000 compounds, 0.85% hits. inhibition, % at 25 µM. FAM-RPARPAR peptide binding to NRP-1, fluorescence polarization;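 active means inhibition or corrected inhibition above about 18%, plus a signal ratio from 0.5 to 1.5, limit read from the data, passing the limit was not always enough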
# DDE Tn7 FP inh – inhibitors of Tn7 peptide binding to human fibrin DD(E) | 370,000 compounds, 0.13% hits | P02675 | inhibition, % at 8.3 µM | FP displacement of FITC-Tn7 peptide from fibrin DD(E); 0% = median of compound wells per plate;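 active means inhibition above the mean of compounds falling within the control limits plus 3 SD of them, cut at about 14% in these data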
# Target sequence (P02675 whole entry, looked up): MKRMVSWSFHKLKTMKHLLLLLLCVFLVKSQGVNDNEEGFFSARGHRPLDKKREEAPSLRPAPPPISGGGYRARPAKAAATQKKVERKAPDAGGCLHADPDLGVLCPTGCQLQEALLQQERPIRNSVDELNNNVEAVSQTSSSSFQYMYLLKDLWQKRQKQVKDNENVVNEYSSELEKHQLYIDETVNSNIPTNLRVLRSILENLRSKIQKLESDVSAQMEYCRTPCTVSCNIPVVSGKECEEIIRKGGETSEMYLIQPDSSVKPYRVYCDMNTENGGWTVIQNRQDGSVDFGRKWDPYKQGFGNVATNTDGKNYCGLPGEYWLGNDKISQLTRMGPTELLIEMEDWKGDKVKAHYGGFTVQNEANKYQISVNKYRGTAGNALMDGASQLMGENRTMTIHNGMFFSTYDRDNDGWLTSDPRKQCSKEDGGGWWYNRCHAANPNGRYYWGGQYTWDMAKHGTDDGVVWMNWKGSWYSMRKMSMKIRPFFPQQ
#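 Also added: labelled Tn7 tracer, 0.1 µM; Assay system: human fibrin DD(E) protein; Amount: 2 µM fibrin DD(E); Schedule: 10 min compound pre-incubation, 3 h probe incubation at room temperature; Repeats: one replicate per compound; Read-out basis: percent inhibition; Measured by: fluorescence polarization of the labelled Tn7 tracer.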
# aDG glyco up – increases alpha dystroglycan glycosylation. 360,000 compounds, 0.22% hits. Pro5-aDG cells, alpha-DG glycosylation AlphaScreen (IIH6); 0% Pro5, 100% B10-LARGE cell signal. AID 624168. activation, % at 10 µM;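 active means activation of at least 8% versus controls, or a plate z-score of at least 8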;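 further: Pro5 are CHO cells carrying HIG-tagged alpha-DG that lacks glycosylation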
# DDE Tn6 FP inh – DD(E)-Tn6 binding inhibition, primary FP screen; Fibrin DD(E) TRITC-Tn6 fluorescence polarization displacement; P02675; 370,000 compounds, 0.21% hits; inhibition, % at 8.3 µM;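 active means inhibition above a per-campaign cutoff: mean of compounds within control limits plus 3 SD, cut at about 15% in these data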
# A number is an active result; – = inactive; · = not tested or not shown.
SMILES,NRP1-CendR mod,DDE Tn7 FP inh,aDG glyco up,DDE Tn6 FP inh
CCOC(=O)C1CCN(Cc2ccc3ccccc3c2)CC1,31,–,–,–
CCC(C)(C)c1ccc(Oc2ccc(N)cc2)cc1,43.6,–,–,–
O=C(NNC(=O)c1ccc2ccccc2c1)c1ccc(Cl)c(Cl)c1,26,–,–,–
C=CCNC(=O)c1ccsc1N,–,–,–,17
CCOc1ccc(-c2onc(C(F)(F)F)c2-c2cscn2)c(O)c1,26.7,–,–,–
CCOC(=O)Nc1ccc2c(c1)C(=NNC(=S)NC)c1ccccc1-2,–,15,–,–
CC(=O)c1ccc2c(c1)C1C=CCC1C(C(=O)O)N2 (configuration not stated),–,–,–,–
CN(CC(=O)Nc1ccccc1C(=O)NC1CC1)Cc1cccs1,–,–,–,–
Cc1cc(N2CCCC2=O)cc(C)c1S(=O)(=O)NCCOc1ccc(C(C)(C)C)cc1,–,–,11,–
COc1cccc(NC(=O)COC(=O)c2ccc3c(c2)OCCO3)c1,–,–,–,–
CC/C(=N\NC(=O)C1CCCC1)c1cccc(Br)c1,–,–,–,–
Cc1nonc1NC(=O)CSc1nc2c(C)cccc2cc1C#N,–,–,–,–
O=[N+]([O-])c1cccc(S(=O)(=O)N2CCN(S(=O)(=O)N3CCOCC3)CC2)c1,–,–,–,–
OCC(CO)c1cnnc2ccccc12,–,–,–,–
Cc1cc(N2CCC(C)CC2)nc2ccccc12,·,–,·,–
O=C(c1ccc(S(=O)(=O)Nc2ccccc2Cl)cc1)N1CCOCC1,26.5,–,–,–
Cc1ccc(S(=O)(=O)N2CCN(CC(=O)N(CC(C)C)c3c(N)n(CC(C)C)c(=O)[nH]c3=O)CC2)c(C)c1,48.7,–,–,–
CCCCn1nnnc1C(c1cc2ccccc2o1)N1CCCCC1 (configuration not stated),–,–,–,–
CC(C)CN1C(=O)[C@]2(CC(=O)N(C)C2c2ccccc2)c2cc(-n3cc(CO)nn3)ccc21 (some centres not stated),·,–,·,–
Cc1noc(C)c1CSCC(=O)N1CCN(c2ccc(F)cc2)CC1,–,–,–,–
COc1ccc(OC)c(C(=O)NC(CC(N)=O)c2ccc(N3CCN(c4ccccn4)CC3)c([N+](=O)[O-])c2)c1 (configuration not stated),–,–,–,–
CCOC(=O)N1CCN(Cc2nc(-c3cccc(Cl)c3)no2)CC1,–,–,–,–
CC1CCN(C(=O)CSc2nncn2C)CC1,48,–,–,–
COc1ccc(Br)cc1CNC(=O)CCc1nc(-c2ccc(C)cc2)no1,22.8,–,–,–
Cc1ccc(NC(=O)COc2ncnc3c(Cl)cc(Cl)cc23)cc1[N+](=O)[O-],25,–,–,–
SMILES,NRP1-CendR mod,DDE Tn7 FP inh,aDG glyco up,DDE Tn6 FP inh
CCCS(=O)(=O)N1CCC(C(=O)NC2CCCC(C)C2C)CC1 (configuration not stated),25.9,–,–,–
CCN(CC)C(=O)Cn1cc(S(=O)(=O)Cc2cccc([N+](=O)[O-])c2)c2ccccc21,24,–,–,–
CC(=O)Nc1ccc(NC(=O)CCSCCc2ccccn2)cc1,–,–,–,–
O=C1[C@H]2[C@H](C=CC[C@H]2C(=O)N2CCN(c3ccccc3)CC2)CCN1Cc1ccccc1,27.7,–,–,–
C[C@@H]1CN([C@H](C)CO)C(=O)c2cc(Br)cnc2O[C@H]1CN(C)C,–,–,–,–
CCC(=O)N=C1SC2CS(=O)(=O)CC2N1c1cccc(OC)c1 (configuration not stated),–,–,–,–
O=C(NNC(=O)c1ccccc1Br)c1cccs1,24.9,–,–,–
CCOc1ccc(C(=O)NCC(=O)NNC(=O)CN(C)S(=O)(=O)c2ccc(Cl)cc2)cc1OCC,–,–,–,–
CCOC(=O)[C@]12CCC=C1N(CCC1=CCCCC1)C(=O)[C@H](CC(=O)N1CCCC1)C2,–,–,–,–
O=c1ccn(Cc2ccccc2)c2ccccc12,30,–,–,–
COc1ccc(C(NC(=O)C(C)(C)C)NC(=O)C(C)(C)C)cc1,20.1,–,–,–
COc1ccc(NS(=O)(=O)c2ccc(C)c(NC(=O)CN3C(=O)NC4(CCCC4)C3=O)c2)cc1,30,–,–,–
COc1cc(O)cc2cc3c(c(O)c12)C(=O)CC(C)(O)O3 (configuration not stated),38.5,–,–,–
Cc1cc(Cl)ccc1OCC(=O)OCC(=O)Nc1ccc(F)c([N+](=O)[O-])c1,–,–,–,–
CC1CN(S(=O)(=O)c2cccc(C(=O)Nc3ccc(S(=O)(=O)Nc4ncccn4)cc3)c2)CC(C)O1 (configuration not stated),–,–,–,–
CCN(CC(=O)Nc1cccc(S(=O)(=O)N2CCCC2)c1)CC(=O)Nc1ccccc1OC,–,–,–,–
O=C(COC(=O)Cc1ccc(Cl)cc1)Nc1cc(S(=O)(=O)N2CCOCC2)ccc1N1CCCC1,44,–,–,–
CC(C)(C)NC(=O)NC(=O)COC(=O)c1ccc(OC(F)F)cc1,–,–,–,–
O=C(CN1CCOCC1)N(c1ccccc1)c1ccc2ccccc2c1,–,–,–,–
COC1=C(Br)C(=O)c2nc(C)ccc2C1=O,–,–,–,–
COc1ccc([C@H](OC)[C@@]2(Cc3ccc(O)cc3)N=C(N)N(C)C2=O)cc1,21,–,–,–
CC(C)Oc1ccc(F)cc1-c1cc(C(=O)NCc2ccc(F)cc2)[nH]n1,27.4,–,–,–
COC(=O)CCCC1=CC2=CC(=O)C(C)(OC(=O)c3cccs3)C(=O)C2=CN1CCCOC(C)C (configuration not stated),27.9,–,–,–
CCOC(=O)C1CCCN(CCC(=O)Nc2ccccc2C)C1 (configuration not stated),23,–,–,–
O=C(Nc1ccc(F)cc1F)c1cc(-c2ccc(Cl)cc2)nc2ccccc12,·,–,·,–
SMILES,NRP1-CendR mod,DDE Tn7 FP inh,aDG glyco up,DDE Tn6 FP inh
C[C@H]1CN=C(N(C)C)N1CCC1CCCCC1,29.6,–,–,–
C=CCNc1cccc2c1S(=O)(=O)N[C@@H](CC(C)C)CO2,·,–,·,–
C[C@H](O)[C@@H]1C(=O)N2CCc3c([nH]c4c(-c5ccccc5)cccc34)[C@@H]2C[C@@H]1N(C)C(=O)/C=C/c1ccccc1,·,–,·,–
Cc1ccc(OCc2ccc(C(=O)Nc3c(C)nn(Cc4c(F)c(F)c(F)c(F)c4F)c3C)o2)c([N+](=O)[O-])c1,–,–,4.0,–
CCCCN1CC(N2CCCC2)CS1(=O)=O (configuration not stated),·,–,·,–
Cc1ccc(SCCN2CCN(C)CCC2=O)cc1,26.2,–,–,–
O=C(COC(=O)c1cc(Cl)ccc1O)NCCC1=CCCCC1,20.5,–,–,–
COc1ccccc1N1CCN(C2CCCN(C(=O)CCc3c(C)noc3C)C2)CC1 (configuration not stated),–,–,–,–
CCC1=C(OC(=O)N(CC)CC)N2C(=O)OC(=NCCOC)[C@]2(Cc2ccccc2)[C@H]2C1=CC[C@H]1C(=O)N(CC(=O)OC)C(=O)[C@H]12,35,–,–,–
COc1ccc(C)cc1N(CC(=O)N1CCc2ccccc2C1)S(C)(=O)=O,26,–,–,–
COc1ccc2nc(NN=Cc3cccc(C)n3)cc(C)c2c1,·,–,·,–
CN(c1ccccc1)S(=O)(=O)c1cccc(NC(=O)CSc2nncn2C)c1,23.5,–,–,–
